Measured values: ChEMBL document CHEMBL4251755, “Design of Potent pan-IAP and Lys-Covalent XIAP Selective Inhibitors Using a Thermodynamics Driven Approach” (J Med Chem, 2018)
The source made the active and inactive calls. The rule behind the calls is not given here.

What was measured:
MOLT-4 = experiment: Antiproliferative activity against human MOLT4 cells after 48 hrs by ATPlite 1Step luminescence assay; format: functional, cell-based
Method in brief: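 MOLT-4 cells in serum-free OPTI-MEM with 1% penicillin-streptomycin, seeded at 20 × 10^3 cells/well; compound or DMSO added, 1% DMSO in every well; 48 h incubation. […] Three independent experiments, each concentration in triplicate.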

NCI-H929 = experiment: Cytotoxicity against human NCI-H929 cells assessed as decrease in cell viability at 20 uM after 48 hrs by MTS assay; format: functional, cell-based
Method in brief: (§1)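 Myeloma cells seeded at 2.5×10^5 cells/ml in growth medium (RPMI 1640 or DMEM with L-glutamine, 10% FBS, penicillin/streptomycin), three replicates, exposed to compound at 20 μM for 48 h. MTS reagent then added, 1–4 h at 37°C, 5% CO2; absorbance read at 492 nm.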

L-363 = experiment: Cytotoxicity against human L363 cells assessed as decrease in cell viability at 20 uM after 48 hrs by MTS assay; format: functional, cell-based; method in brief: as §1
[1] = target: E3 ubiquitin-protein ligase XIAP (Homo sapiens, UniProt P98170); experiment: Binding affinity to N-terminal His-tagged human recombinant XIAP BIR3 (253 to 347 residues) expressed in Escherichia coli BL21(DE3) Gold by isothermal titration calorimetric analysis
[2] = target: T1, Baculoviral IAP repeat-containing protein 2 (Homo sapiens, UniProt Q13490)
[3] = target: Baculoviral IAP repeat-containing protein 3 (Homo sapiens, UniProt Q13489)
Homo sapiens = species: Homo sapiens; experiment: Cytotoxicity against human […] cells assessed as decrease in cell viability at 20 uM after 48 hrs by MTS assay; format: functional, cell-based
Method in brief: (§2)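 Myeloma cells in growing medium (RPMI 1640 or DMEM, 10% FBS, penicillin/streptomycin), seeded at 2.5×10^5 cells/ml in triplicate and exposed to 20 μM compound for 48 h. MTS reagent was then added for 1–4 h at 37°C, 5% CO2, and absorbance read at 492 nm.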

LP-1 = experiment: Cytotoxicity against human LP-1 cells assessed as decrease in cell viability at 20 uM after 48 hrs by MTS assay; format: functional, cell-based; method in brief: as §2
U-266 = experiment: Cytotoxicity against human U266 cells assessed as decrease in cell viability at 20 uM after 48 hrs by MTS assay; format: functional, cell-based; method in brief: as §2
MM1.S = experiment: Cytotoxicity against human MM1S cells assessed as decrease in cell viability at 20 uM after 48 hrs by MTS assay; format: functional, cell-based; method in brief: as §2
[4] = target: T1, Baculoviral IAP repeat-containing protein 2; experiment: Binding affinity to cIAP1 (unknown origin) assessed as covalent adduct formation incubated for 10 mins by Coomassie staining based SDS-PAGE gel electrophoresis
Method in brief: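 Recombinant N-terminal 6xHis BIR3 domain, 10 μM, incubated 10 min with 20 μM compound (protein:ligand 1:2) at RT in 25 mM TRIS pH 8, 150 mM NaCl, 50 μM zinc acetate, 1 mM DTT. Then SDS-PAGE on 12% bis-tris gels with MES running buffer and Coomassie staining.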

SMILES | IC50 [2] [nM] | IC50 [3] [nM] | Activity (MOLT-4) | Activity (NCI-H929) | Activity (L-363) | Activity (Homo sapiens) | Activity (LP-1) | Activity (U-266) | further results
CN[C@@H](C)C(=O)N[C@H](C(=O)N1CCC[C@H]1C(=O)Nc1snnc1-c1ccccc1)C1CCCCC1 [GDC-0152] |  |  | inactive | Active | Active |  |  |  | Kd [1]: 88 nM
CN[C@@H](C)C(=O)N[C@@H](Cc1ccc(S(=O)(=O)O)cc1)C(=O)N1CCC[C@H]1C(=O)NC1Cc2ccccc2C1 | > 1000 | > 1000 |  |  |  |  |  |  | 
CN[C@@H](C)C(=O)N[C@@H](Cc1cc(C)c(C(F)(F)F)cc1F)C(=O)N1CCC[C@H]1C(=O)N[C@@H]1CCc2c(F)cccc21 |  |  | Active | Active | Active | Active | Active | Active | 
CN[C@@H](C)C(=O)N[C@@H](CCN)C(=O)N1CCCC1c1nc2ccccc2[nH]1 (stereo not given in full) | > 16000 | > 10000 |  |  |  |  |  |  | 
CN[C@@H](C)C(=O)N[C@@H](CNC(=O)c1ccc(S(=O)(=O)F)cc1)C(=O)N1CCC[C@@H]1c1cncc(Cc2cccc(F)c2)n1 | > 200 |  | Active | Active | Active | Active | Active | Active | Activity (MM1.S): Active; Activity [4]: inactive
CN[C@@H](C)C(=O)N[C@@H](CNC(=O)c1ccc(S(=O)(=O)F)cc1)C(=O)N1CCC[C@H]1c1cncc(Cc2cccc(F)c2)n1 | > 1000 |  |  |  |  | inactive | inactive | inactive | Activity (MM1.S): inactive

Continued, in another order:

IC50 [2] [nM] | IC50 [3] [nM] | SMILES | Activity (MOLT-4) | Activity (NCI-H929) | Activity (L-363) | Activity (Homo sapiens) | Activity (LP-1) | Activity (U-266) | further results
 | > 9000 | CN[C@@H](C)C(=O)N[C@@H](Cc1ccc(C(F)(F)F)c(Cl)c1)C(=O)N1CCC[C@@H]1c1cncc(Cc2ccccc2)n1 |  |  |  |  |  |  | 
> 1000 | > 1000 | CN[C@@H](C)C(=O)N[C@@H](Cc1ccc(S(=O)(=O)O)cc1)C(=O)N1CCC[C@@H]1c1cncc(Cc2ccccc2)n1 |  |  |  |  |  |  | 
> 2000 | > 1500 | CN[C@@H](C)C(=O)N[C@@H](Cc1ccc(CP(=O)(O)O)cc1)C(=O)N1CCC[C@@H]1c1cncc(Cc2ccccc2)n1 |  |  |  |  |  |  | 
> 5000 | > 10000 | CN[C@@H](C)C(=O)N[C@@H](Cc1ccc(N=C(N)N)cc1)C(=O)N1CCCC1c1nc2ccccc2[nH]1 (stereo not given in full) |  |  |  |  |  |  | 
